For data set [1], the system named is Rattus norvegicus. The data set is described as follows: Toxicity in Sprague-Dawley rat assessed as liver weight measured per 100 g of body weight at 200 mg/kg, po after 7 days (reference value: 3.3 g). It counts as organism-based. More on the design: dose 200 mg/kg, route oral. The following applies: in vivo, 168 h.
Data set [2] concerns Rattus norvegicus. Description: Toxicity in Sprague-Dawley rat assessed as increase in body weight at 200 mg/kg, po after 7 days relative to control. It counts as organism-based. Also on record: dose 200 mg/kg, route oral. As to conditions: in vivo, 168 h.
Data set [3] in a line: Antitumor activity against Sprague-Dawley rat mammary tumor cells assessed as increase in apoptotic index at 200 mg/kg, po after 7 days by TUNEL assay relative to control. Format: functional. The gist of the method:
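Female Sprague Dawley rats with N-methyl-nitrosourea-induced mammary cancers (about 200 mm²) were given the retinoid in Teklad diet for 7 days. BrdU was injected 2 h before CO₂ euthanasia. Cancers were excised and fixed in 10% formalin. Each index is the ratio of treated to vehicle-fed animals.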

Data set [4] deals with Rattus norvegicus. The data set is described as follows: Toxicity in 216 days old Sprague-Dawley rat assessed as increase in serum triglyceride level at 200 mg/kg, po administered with diet after 7 days relative to control. The following applies: in vivo, 168 h. Also on record: dose 200 mg/kg, route oral. Format: organism-based.
For data set [5], the system named is Rattus norvegicus. Description: Toxicity in 50 days old Sprague-Dawley rat assessed as increase in serum triglyceride level at 200 mg/kg, po administered with diet after 7 days relative to control. As to conditions: in vivo, 168 h. It counts as organism-based. Also on record: dose 200 mg/kg, route oral.

Turning to `CC(=C/C=C/C(C)=C/C(=O)O)/C=C1\CC[C@@H](C)c2ccccc21`, the Activity in the data set with Rattus norvegicus [1] was 4.2 g; with Rattus norvegicus [2] it was 3%; in data set [3] it was 150%.
On to `CC(=C/C=C/C(C)=C/C(=O)O)/C=C1\CC[C@H](C)c2ccccc21`, for which the Activity was found to be 3.8 g in the data set with Rattus norvegicus [1], 3% in the data set with Rattus norvegicus [2], 300% in data set [3] and 175% in the data set on Rattus norvegicus [4].
Consider `CC(=C/C=C/C(C)=C/C(=O)O)/C=C1\CCC(C)c2ccccc21` (racemic), for which the Activity in the data set on Rattus norvegicus [2] is listed as 3%; in data set [3], 300%; in the data set on Rattus norvegicus [5] it was 566%; with Rattus norvegicus [4], 370%.
With `CC1=C(/C=C/C(C)=C\C=C\C(C)=C\C(=O)O)C(C)(C)CCC1` [ALITRETINOIN], the Activity with Rattus norvegicus [2] turned out to be 3%.
On the same count and under the same terms, the value for `C=C(c1ccc(C(=O)O)cc1)c1cc2c(cc1C)C(C)(C)CCC2(C)C` [BEXAROTENE] was 3%.
Turning to `CC(=C/C=C/C(C)=C/C(=O)O)/C=C1\CCCc2ccccc21` [UAB-30], the Activity with Rattus norvegicus [2] is 3%; in data set [3], 33%.

The values above are taken from ChEMBL document CHEMBL3098106 (Bioorg Med Chem, 2014).
